Test results taken from ChEMBL document CHEMBL1135628, “Potent and long-acting corticotropin releasing factor (CRF) receptor 2 selective peptide competitive antagonists” (J Med Chem, 2002).

Key:
[1] = molecular target: T1, Corticotropin-releasing factor receptor 1 (Homo sapiens, UniProt P34998); assay: Inhibition of recombinant corticotropin releasing factor receptor 1 assayed using nonselective [125I]-labeled agonist [Tyr0,Glu1,Nle17]-sauvagine
T1 sequence (P34998 whole entry): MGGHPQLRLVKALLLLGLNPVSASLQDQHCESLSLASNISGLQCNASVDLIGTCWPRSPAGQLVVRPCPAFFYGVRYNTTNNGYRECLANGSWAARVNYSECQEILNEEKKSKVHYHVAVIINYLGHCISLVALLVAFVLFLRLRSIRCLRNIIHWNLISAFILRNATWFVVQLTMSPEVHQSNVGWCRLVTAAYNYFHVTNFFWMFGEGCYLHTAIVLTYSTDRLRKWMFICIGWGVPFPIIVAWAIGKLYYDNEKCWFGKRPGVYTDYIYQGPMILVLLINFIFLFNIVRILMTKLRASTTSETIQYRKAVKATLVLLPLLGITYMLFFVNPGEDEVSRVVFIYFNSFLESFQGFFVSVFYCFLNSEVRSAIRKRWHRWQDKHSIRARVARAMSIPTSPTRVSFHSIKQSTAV
How it was run: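 Crude plasma membranes from stable CHO lines expressing hCRF1 or mCRF2β, stored in 10% sucrose at -80 °C. Incubated 90 min at room temperature, then washed and filtered. IC50 taken from one representative assay, repeated at least twice.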

[2] = molecular target: Corticotropin-releasing factor receptor 2 (Mus musculus) (UniProt Q60748); assay: Inhibition of recombinant mouse corticotropin releasing factor receptor 2 beta (CRF2beta) assayed using nonselective [125I]-labeled agonist [Tyr0,Glu1,Nle17]-sauvagine as radioligand
Corticotropin-releasing factor receptor 2 (Mus musculus), sequence (Q60748 whole entry, looked up): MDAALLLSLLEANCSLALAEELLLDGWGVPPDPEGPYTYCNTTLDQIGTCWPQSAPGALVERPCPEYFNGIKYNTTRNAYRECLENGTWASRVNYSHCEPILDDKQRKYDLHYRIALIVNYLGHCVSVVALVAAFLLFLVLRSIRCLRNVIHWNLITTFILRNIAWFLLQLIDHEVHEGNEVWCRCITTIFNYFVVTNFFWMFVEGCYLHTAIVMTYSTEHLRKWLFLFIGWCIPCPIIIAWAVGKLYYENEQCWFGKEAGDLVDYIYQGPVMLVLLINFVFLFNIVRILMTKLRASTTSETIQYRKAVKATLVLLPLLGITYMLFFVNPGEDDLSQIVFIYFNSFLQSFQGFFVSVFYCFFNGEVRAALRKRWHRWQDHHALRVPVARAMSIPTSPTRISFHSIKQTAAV

CCCC[C@H](NC(=O)[C@H](CCCCN)NC(=O)[C@H](CCCN=C(N)N)NC(=O)[C@H](CC(C)C)NC(=O)[C@](C)(CC(C)C)NC(=O)[C@H](Cc1c[nH]cn1)NC(=O)[C@@H](Cc1ccccc1)NC(=O)[C@H](CO)NC(=O)[C@H](CC(C)C)NC(=O)[C@H](CC(=O)O)NC(C)=O)C(=O)N[C@H](C(=O)N[C@@H](CCC(=O)O)C(=O)N[C@H](C(=O)N[C@@H](CCC(=O)O)C(=O)N[C@@H](CCCCN)C(=O)N[C@@H](CCC(N)=O)C(=O)N[C@@H](CCC(=O)O)C(=O)N[C@@H](CCCCN)C(=O)N[C@@H](CCC(=O)O)C(=O)N[C@@H](CCCCN)C(=O)N[C@@H](CCC(N)=O)C(=O)N[C@@H](CCC(N)=O)C(=O)N[C@@H](C)C(=O)N[C@@H](C)C(=O)N[C@H]1CCC(=O)NCCCC[C@@H](C(=O)N[C@@H](CC(C)C)C(=O)N[C@@H](CC(C)C)C(=O)N[C@@H](CC(=O)O)C(=O)N[C@@](C)(CC(C)C)C(=O)N[C@H](C(N)=O)[C@@H](C)CC)NC(=O)[C@H](CCCN=C(N)N)NC(=O)[C@H](CC(N)=O)NC1=O)[C@@H](C)CC)[C@@H](C)CC
IC50 [1]: 5.9 nM
IC50 [2]: 0.61 nM
